What was measured:
[1] = molecular target: MAP kinase-activated protein kinase 2 (Homo sapiens) (UniProt P49137); experiment: Inhibition of MAPKAPK2 at 10 uM by HTRF assay relative to control
Outline: (§1)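 HTRF kinase assay, one panel of kinases. Inhibitor stock 50 µM in 100% DMSO; tested at 10 µM. ATP and substrate at final levels near Km. Final buffer: 50 mM Hepes/NaOH pH 7.4, 40 µM Na3VO4, 0.005% Tween-20, 1 mM DTT, MnCl2 or MgCl2 at kinase-dependent levels. Started by adding ATP/substrate. Reaction run at room temperature, time varied by kinase. Detection mix in 50 mM Hepes pH 7.4, 0.1% BSA, 150 mM KF, incubated ≥1 h at room temperature. Activity expressed as % of uninhibited control; n=2.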

[2] = molecular target: Insulin-like growth factor 1 receptor (Homo sapiens) (UniProt P08069); experiment: Inhibition of IGF1R at 10 uM by HTRF assay relative to control; outline: as §1
Sequence of Insulin-like growth factor 1 receptor (Homo sapiens) (P08069 31-736 limits assumed): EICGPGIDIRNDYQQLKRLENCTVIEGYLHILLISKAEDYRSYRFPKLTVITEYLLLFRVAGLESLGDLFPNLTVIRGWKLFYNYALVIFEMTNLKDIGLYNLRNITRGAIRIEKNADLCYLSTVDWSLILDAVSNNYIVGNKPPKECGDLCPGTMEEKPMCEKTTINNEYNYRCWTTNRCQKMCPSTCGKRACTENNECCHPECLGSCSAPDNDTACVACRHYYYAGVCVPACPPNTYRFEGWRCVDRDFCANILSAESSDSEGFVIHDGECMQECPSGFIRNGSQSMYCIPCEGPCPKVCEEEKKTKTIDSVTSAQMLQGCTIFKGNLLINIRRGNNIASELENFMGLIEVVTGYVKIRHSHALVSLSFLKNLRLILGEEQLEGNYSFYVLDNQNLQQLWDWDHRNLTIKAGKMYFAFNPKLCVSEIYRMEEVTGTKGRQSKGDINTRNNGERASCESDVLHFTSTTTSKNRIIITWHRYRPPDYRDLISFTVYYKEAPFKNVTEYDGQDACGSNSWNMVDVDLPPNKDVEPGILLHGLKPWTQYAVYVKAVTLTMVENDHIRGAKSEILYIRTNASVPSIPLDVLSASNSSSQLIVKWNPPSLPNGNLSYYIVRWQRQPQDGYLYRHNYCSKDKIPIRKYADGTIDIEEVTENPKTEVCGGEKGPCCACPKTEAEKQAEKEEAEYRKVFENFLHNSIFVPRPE
Sequence of Insulin-like growth factor 1 receptor (Homo sapiens) (P08069 741-1367 limits assumed): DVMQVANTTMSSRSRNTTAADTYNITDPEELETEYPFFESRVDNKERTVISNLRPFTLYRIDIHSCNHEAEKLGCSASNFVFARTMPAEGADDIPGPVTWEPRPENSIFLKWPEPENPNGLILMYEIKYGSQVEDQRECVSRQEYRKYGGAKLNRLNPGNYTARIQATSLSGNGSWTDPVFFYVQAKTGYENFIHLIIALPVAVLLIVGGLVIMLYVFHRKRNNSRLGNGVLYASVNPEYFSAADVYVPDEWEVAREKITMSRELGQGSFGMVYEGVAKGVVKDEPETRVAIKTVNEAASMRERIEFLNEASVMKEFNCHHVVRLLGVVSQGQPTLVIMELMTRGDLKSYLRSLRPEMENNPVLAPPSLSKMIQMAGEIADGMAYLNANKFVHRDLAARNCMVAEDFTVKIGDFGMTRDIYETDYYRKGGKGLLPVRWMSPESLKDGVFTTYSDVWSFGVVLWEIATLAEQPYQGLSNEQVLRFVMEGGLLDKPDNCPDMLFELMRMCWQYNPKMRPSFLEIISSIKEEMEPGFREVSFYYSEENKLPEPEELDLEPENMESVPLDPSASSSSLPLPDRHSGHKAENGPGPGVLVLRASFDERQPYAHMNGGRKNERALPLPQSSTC

[3] = molecular target: T1, Tyrosine-protein kinase ZAP-70 (Homo sapiens) (UniProt P43403); experiment: Inhibition of ZAP70 at 10 uM by HTRF assay relative to control; outline: as §1
T1 sequence (whole entry): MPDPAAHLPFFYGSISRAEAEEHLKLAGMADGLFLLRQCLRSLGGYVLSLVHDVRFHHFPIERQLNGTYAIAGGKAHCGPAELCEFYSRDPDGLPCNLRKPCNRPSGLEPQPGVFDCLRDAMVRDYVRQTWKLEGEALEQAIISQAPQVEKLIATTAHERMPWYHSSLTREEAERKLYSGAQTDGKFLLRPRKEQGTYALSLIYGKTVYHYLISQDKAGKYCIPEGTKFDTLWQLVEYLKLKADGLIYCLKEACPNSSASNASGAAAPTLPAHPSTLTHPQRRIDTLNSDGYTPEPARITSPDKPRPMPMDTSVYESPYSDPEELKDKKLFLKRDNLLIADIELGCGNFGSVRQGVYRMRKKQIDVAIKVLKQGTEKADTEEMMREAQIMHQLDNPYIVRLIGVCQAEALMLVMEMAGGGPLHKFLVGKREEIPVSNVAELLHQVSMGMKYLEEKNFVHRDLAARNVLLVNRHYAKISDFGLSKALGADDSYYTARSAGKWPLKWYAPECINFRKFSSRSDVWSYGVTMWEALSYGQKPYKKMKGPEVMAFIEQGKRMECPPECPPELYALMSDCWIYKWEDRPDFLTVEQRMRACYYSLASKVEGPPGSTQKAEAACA

[4] = molecular target: Epidermal growth factor receptor (Homo sapiens) (UniProt P00533); experiment: Inhibition of EGFR at 10 uM by HTRF assay relative to control; outline: as §1
Sequence of Epidermal growth factor receptor (Homo sapiens) (P00533 whole entry): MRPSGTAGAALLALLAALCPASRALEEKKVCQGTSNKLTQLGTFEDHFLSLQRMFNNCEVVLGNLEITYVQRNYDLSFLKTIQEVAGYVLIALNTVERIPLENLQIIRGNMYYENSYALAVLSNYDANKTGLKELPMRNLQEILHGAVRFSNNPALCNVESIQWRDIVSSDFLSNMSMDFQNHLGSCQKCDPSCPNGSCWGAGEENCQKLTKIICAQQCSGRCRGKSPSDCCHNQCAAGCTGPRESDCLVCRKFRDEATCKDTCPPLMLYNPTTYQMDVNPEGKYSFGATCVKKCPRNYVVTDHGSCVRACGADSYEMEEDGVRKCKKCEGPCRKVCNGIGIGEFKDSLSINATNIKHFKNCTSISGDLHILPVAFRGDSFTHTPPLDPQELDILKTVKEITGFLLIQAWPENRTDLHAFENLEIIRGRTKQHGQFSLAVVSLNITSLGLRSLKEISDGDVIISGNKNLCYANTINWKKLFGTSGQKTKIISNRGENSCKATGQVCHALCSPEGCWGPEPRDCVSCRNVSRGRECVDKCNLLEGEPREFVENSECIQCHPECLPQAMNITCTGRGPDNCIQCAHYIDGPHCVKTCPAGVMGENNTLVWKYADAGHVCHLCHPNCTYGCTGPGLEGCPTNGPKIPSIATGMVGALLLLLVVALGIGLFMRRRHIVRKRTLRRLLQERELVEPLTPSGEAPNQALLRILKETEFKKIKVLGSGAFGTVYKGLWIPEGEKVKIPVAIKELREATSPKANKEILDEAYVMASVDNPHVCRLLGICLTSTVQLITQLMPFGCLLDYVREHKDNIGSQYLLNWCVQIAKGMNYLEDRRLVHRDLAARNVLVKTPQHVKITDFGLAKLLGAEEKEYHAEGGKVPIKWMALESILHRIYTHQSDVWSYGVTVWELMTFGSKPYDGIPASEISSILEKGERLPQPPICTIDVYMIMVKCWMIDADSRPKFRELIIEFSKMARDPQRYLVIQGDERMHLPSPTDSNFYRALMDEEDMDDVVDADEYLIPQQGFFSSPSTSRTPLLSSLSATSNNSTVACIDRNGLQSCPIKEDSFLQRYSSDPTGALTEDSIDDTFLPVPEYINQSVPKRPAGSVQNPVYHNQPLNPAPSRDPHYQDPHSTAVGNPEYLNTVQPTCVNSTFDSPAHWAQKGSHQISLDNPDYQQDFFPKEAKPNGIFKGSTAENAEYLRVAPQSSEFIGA

[5] = molecular target: Cyclin-dependent kinase 1 (Homo sapiens) (UniProt P06493); experiment: Inhibition of CDK1 at 10 uM by HTRF assay relative to control; outline: as §1
Sequence of Cyclin-dependent kinase 1 (Homo sapiens) (P06493 whole entry, looked up): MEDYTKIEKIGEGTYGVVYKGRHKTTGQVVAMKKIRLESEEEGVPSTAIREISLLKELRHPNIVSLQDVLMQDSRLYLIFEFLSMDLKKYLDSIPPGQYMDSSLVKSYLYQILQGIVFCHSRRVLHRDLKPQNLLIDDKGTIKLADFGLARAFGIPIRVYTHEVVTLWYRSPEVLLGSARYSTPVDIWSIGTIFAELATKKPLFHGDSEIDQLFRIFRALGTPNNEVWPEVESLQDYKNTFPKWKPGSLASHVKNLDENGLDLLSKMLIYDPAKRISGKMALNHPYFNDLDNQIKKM

[6] = molecular target: T2, Inhibitor of nuclear factor kappa-B kinase subunit beta (Homo sapiens) (UniProt O14920); experiment: Inhibition of IKK-beta at 10 uM by HTRF assay relative to control; outline: as §1
T2 sequence (whole entry): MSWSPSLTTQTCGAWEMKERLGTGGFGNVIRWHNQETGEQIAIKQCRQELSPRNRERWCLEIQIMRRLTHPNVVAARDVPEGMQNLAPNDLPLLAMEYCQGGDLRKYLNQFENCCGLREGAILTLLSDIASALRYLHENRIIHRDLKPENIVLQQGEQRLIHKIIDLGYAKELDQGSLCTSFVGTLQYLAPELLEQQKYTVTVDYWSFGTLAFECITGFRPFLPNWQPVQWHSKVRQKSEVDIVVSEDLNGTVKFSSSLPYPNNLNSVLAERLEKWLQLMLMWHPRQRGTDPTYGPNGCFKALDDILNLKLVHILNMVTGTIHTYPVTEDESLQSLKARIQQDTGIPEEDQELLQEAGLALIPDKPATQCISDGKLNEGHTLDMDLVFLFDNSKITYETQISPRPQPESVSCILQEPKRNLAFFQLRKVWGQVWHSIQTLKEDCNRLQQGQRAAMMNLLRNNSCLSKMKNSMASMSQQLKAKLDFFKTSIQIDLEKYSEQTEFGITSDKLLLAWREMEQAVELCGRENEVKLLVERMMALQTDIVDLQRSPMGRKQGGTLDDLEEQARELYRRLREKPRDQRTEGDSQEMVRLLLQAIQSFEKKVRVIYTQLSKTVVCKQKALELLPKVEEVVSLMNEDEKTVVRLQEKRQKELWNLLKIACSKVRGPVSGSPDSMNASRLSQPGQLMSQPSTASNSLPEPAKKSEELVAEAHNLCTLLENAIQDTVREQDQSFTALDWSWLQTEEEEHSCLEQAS

[7] = molecular target: T3, Calcium/calmodulin-dependent protein kinase type IV (Homo sapiens) (UniProt Q16566); experiment: Inhibition of CaMK4 at 10 uM by HTRF assay relative to control; outline: as §1
T3 sequence (whole entry): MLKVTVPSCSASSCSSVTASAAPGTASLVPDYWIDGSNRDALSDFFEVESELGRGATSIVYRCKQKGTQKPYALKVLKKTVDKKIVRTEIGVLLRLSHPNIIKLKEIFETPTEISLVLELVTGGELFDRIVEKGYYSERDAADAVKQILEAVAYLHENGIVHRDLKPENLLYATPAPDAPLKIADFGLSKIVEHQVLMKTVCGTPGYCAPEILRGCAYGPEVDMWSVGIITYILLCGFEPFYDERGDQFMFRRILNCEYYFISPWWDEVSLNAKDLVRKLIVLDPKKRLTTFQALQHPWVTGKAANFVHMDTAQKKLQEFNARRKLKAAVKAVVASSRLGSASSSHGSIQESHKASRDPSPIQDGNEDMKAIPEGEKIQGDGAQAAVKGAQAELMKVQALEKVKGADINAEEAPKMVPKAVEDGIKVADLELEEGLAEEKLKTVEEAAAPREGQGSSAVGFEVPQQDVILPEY

[8] = molecular target: Ribosomal protein S6 kinase alpha-3 (Homo sapiens) (UniProt P51812); experiment: Inhibition of RSK2 at 10 uM by HTRF assay relative to control; outline: as §1
Sequence of Ribosomal protein S6 kinase alpha-3 (Homo sapiens) (P51812 whole entry): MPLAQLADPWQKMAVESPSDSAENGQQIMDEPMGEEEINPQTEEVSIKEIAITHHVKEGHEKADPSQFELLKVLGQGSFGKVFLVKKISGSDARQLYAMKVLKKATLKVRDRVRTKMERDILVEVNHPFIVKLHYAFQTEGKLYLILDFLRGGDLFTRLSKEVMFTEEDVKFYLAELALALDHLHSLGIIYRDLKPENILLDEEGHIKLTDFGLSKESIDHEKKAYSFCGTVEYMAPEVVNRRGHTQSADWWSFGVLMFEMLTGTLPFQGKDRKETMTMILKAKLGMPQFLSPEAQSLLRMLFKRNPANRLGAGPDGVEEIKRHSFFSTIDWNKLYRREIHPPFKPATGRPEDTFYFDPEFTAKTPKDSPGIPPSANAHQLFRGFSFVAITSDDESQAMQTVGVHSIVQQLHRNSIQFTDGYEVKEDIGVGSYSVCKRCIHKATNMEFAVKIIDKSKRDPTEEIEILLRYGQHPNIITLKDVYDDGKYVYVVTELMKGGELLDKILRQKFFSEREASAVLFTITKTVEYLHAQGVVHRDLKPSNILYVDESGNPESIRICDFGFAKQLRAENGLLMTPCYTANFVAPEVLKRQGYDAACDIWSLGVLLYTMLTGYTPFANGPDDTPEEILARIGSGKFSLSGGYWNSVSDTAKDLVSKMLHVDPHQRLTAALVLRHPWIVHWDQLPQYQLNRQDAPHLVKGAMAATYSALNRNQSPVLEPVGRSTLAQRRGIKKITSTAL

[9] = molecular target: 3-phosphoinositide-dependent protein kinase 1 (Homo sapiens) (UniProt O15530); experiment: Inhibition of PDK1 at 10 uM by HTRF assay relative to control
Sequence of 3-phosphoinositide-dependent protein kinase 1 (Homo sapiens) (O15530 whole entry, looked up): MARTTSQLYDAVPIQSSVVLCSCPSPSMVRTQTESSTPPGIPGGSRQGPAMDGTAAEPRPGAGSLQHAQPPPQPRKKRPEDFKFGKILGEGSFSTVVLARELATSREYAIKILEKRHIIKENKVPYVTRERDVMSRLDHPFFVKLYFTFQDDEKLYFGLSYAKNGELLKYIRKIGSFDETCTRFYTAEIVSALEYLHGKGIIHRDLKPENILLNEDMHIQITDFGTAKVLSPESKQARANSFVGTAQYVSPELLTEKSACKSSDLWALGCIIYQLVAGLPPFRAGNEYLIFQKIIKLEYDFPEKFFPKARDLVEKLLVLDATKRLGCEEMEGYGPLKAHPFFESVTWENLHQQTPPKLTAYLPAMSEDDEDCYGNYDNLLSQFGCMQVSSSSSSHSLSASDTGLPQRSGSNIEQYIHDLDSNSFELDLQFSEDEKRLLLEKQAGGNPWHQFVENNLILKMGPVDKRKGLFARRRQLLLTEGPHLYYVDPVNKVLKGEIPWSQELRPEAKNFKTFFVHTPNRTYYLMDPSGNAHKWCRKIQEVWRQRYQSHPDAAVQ

[10] = molecular target: Mitogen-activated protein kinase 1 (Homo sapiens) (UniProt P28482); experiment: Inhibition of ERK2 at 10 uM by HTRF assay relative to control; outline: as §1
Sequence of Mitogen-activated protein kinase 1 (Homo sapiens) (P28482 whole entry): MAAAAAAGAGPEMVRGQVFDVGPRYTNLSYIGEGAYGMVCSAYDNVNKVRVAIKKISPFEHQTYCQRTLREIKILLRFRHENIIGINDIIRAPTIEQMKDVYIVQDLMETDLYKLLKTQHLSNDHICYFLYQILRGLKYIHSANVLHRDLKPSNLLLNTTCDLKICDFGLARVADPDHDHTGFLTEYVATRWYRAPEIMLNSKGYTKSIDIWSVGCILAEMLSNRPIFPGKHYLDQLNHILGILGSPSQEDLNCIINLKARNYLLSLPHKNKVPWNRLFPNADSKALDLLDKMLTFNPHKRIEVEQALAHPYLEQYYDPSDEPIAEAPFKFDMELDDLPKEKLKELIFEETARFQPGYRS

Sequence of MAP kinase-activated protein kinase 2 (Homo sapiens) (P49137 whole entry, looked up): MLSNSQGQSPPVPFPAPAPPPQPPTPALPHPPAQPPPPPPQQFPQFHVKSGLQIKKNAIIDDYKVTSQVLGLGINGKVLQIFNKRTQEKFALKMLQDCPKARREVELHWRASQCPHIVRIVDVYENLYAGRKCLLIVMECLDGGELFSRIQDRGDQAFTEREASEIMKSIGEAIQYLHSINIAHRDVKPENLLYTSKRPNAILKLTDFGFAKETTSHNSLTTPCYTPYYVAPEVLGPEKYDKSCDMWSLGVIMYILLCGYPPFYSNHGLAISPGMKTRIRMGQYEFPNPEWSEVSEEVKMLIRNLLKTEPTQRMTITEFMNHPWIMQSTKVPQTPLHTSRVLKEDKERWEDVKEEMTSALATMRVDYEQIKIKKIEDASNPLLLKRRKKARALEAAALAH

Structure (SMILES) | inhibition [1] [%] | inhibition [2] [%] | inhibition [3] [%] | inhibition [4] [%] | inhibition [5] [%] | inhibition [6] [%] | inhibition [7] [%] | inhibition [8] [%] | inhibition [9] [%] | inhibition [10] [%]
Cc1cccc(Oc2ccnc(N3CCN(C(=O)c4c(C)noc4C)CC3)n2)c1 | 0 | 0 | 4 | 0 | 0 | 3 | 0 | 0 | 0 | 0
Cc1cccc(CN2CCN(c3cc(N(C)c4cccc(C)c4)ncn3)CC2)c1 | 0 | 0 | 4 | 0 | 0 | 1 | 0 | 0 | 3 | 8
COc1cccc(Nc2cc(N3CCC[C@H]3C(=O)NCCc3ccc(O)cc3)nc(N)n2)c1 | 0 | 0 | 2 | 0 | 0 | 4 | 0 | 0 | 0 | 0
COC(=O)C(CO)NC(=O)[C@@H]1CCCN1c1nccc(Oc2cccc(C)c2)n1 (stereo not given in full) | 1 | 0 | 0 | 0 | 0 | 1 | 0 | 0 | 0 | 1
O=C(CN1CCN(c2ncnc3c2CN(Cc2ccccc2)CC3)CC1)Nc1cc(F)ccc1F | 0 | 0 | 5 | 0 | 0 | 0 | 0 | 0 | 0 | 0
CC(=O)CCCCC(=O)N1CCN(c2nccc(Oc3cccc(C)c3)n2)CC1 | 1 | 0 | 0 | 0 | 0 | 4 | 0 | 0 | 2 | 0
COc1cccc(Nc2cc(Nc3cccc(C(=O)NCCCn4ccnc4)c3)nc(N)n2)c1 | 0 | 8 | 6 | 91 | 2 | 4 | 0 | 0 | 1 | 1
Cc1cccc(Oc2ccnc(N3CCC[C@H]3C(=O)NCc3cccnc3)n2)c1 | 0 | 0 | 6 | 0 | 0 | 0 | 0 | 0 | 0 | 0
Cc1cccc(Nc2ncnc3c2CN(C(=O)c2ccc(N(C)C)c4ccccc24)CC3)c1 | 0 | 3 | 6 | 31 | 0 | 4 | 0 | 0 | 0 | 0
Clc1ccc2sc(CN3CCN(c4ncnc5c4CN(Cc4ccccc4)CC5)CC3)cc2c1 | 1 | 0 | 5 | 0 | 0 | 10 | 0 | 5 | 3 | 0
COC[C@@H]1CCCN1C(=O)[C@@H]1CCCN1c1nccc(Nc2ccccc2)n1 | 1 | 0 | 6 | 0 | 3 | 6 | 0 | 0 | 1 | 0

The remaining lines, values ahead:

inhibition [1] [%] | inhibition [2] [%] | inhibition [3] [%] | inhibition [4] [%] | inhibition [5] [%] | inhibition [6] [%] | inhibition [7] [%] | inhibition [8] [%] | inhibition [9] [%] | inhibition [10] [%] | Structure (SMILES)
6 | 32 | 11 | 27 | 0 | 52 | 0 | 62 | 4 | 40 | O=C(NCc1cccnc1)c1cccc(-c2ccc(Nc3ccc4ncsc4c3)nn2)c1
0 | 0 | 6 | 100 | 0 | 7 | 0 | 0 | 2 | 0 | Cc1cccc(Nc2cc(Nc3cccc(C(=O)N(CC(C)O)CC(C)O)c3)ncn2)c1 (stereo not given)
0 | 5 | 9 | 100 | 1 | 4 | 0 | 5 | 4 | 0 | O=C(NCc1ccncc1)c1cccc(Nc2cc(Nc3cccc(Br)c3)ncn2)c1
0 | 87 | 23 | 8 | 1 | 9 | 0 | 57 | 8 | 0 | Cc1cccc(Nc2nccc(Nc3cccc(C(=O)N(C)CCc4ccccn4)c3)n2)c1
0 | 95 | 18 | 16 | 5 | 52 | 16 | 17 | 0 | 13 | CN(C)CC(C)(C)CNC(=O)c1cccc(Nc2nccc(Nc3ccc4ncsc4c3)n2)c1
3 | 0 | 2 | 0 | 0 | 4 | 0 | 0 | 7 | 0 | Nc1nc(Nc2ccc3ncsc3c2)cc(N2CCC[C@H]2C(=O)NCCc2cccc(I)c2)n1
3 | 0 | 5 | 87 | 0 | 0 | 0 | 0 | 1 | 2 | Cc1cccc(N(C)c2cc(Nc3ccc(CC(=O)Nc4ccc5ncsc5c4)cc3)ncn2)c1
0 | 0 | 9 | 99 | 0 | 1 | 0 | 14 | 0 | 0 | CC(=O)N1CCN(C(=O)c2cccc(Nc3cc(N(C)c4cccc(C)c4)ncn3)c2)CC1
3 | 6 | 2 | 0 | 0 | 9 | 0 | 0 | 5 | 0 | Cc1cccc(N(C)c2cc(N3CCN(CC(=O)Nc4nc(-c5ccccc5)cs4)CC3)ncn2)c1
0 | 0 | 2 | 0 | 0 | 3 | 0 | 0 | 3 | 5 | Cc1cccc(N(C)c2cc(N3CCN(C(=O)Cc4c[nH]c5ccccc45)CC3)ncn2)c1
2 | 2 | 3 | 0 | 0 | 11 | 0 | 3 | 0 | 0 | O=C(NCCc1ccc(O)cc1)c1cccc(Nc2nccc(Nc3ccc4ncsc4c3)n2)c1

— ChEMBL document CHEMBL1150387, “Development and experimental validation of a docking strategy for the generation of kinase-targeted libraries” (J Med Chem, 2008)
